# Measured values collected from several papers.
# Protocols differ between the studies behind these lines.
# Target: MAP kinase-interacting serine/threonine-protein kinase 1 (MKNK1, Homo sapiens, UniProt Q9BUB5)
SMILES,assay,conditions,quantity,value
Nc1ncc(-c2nc(N3CCOCC3)nc(N3CCOCC3)n2)c(C(F)F)n1,"binding, competition with immobilised ligand",10 µM,remaining binding,45%
O=c1[nH]c2ccccc2n1C1CCN(Cc2ccc(-c3[nH]c4cc5ncnc5cc4nc3-c3ccccc3)cc2)CC1,cell-free assay,0.5 µM,remaining signal,104%
COc1ncccc1-c1cnn2ccc(N3CCN(C(=O)OC(C)C)CC3)nc12,"binding, competition with immobilised ligand",1 µM,remaining binding,100%
Cc1nn(C)cc1-c1nc2c(N3CCN(Cc4ccc(Cl)cc4)CC3)c(Cl)cnc2[nH]1,"binding, competition with immobilised ligand",1 µM,remaining binding,100%
Cn1cncc1[C@](O)(COc1ccc(C#N)cc1-c1ccc(OC(F)(F)F)cc1)c1ccc(C#N)cc1,"cell-free assay, competition with immobilised ligand",1 µM,remaining binding,68%
COc1cc(Nc2ncc(F)c(Nc3ccc4c(n3)NC(=O)C(C)(C)O4)n2)cc(OC)c1OC,"binding, competition with immobilised ligand",10 µM,inhibition,9%
CC(C)(C)c1cc(C=C(C#N)C#N)cc(Br)c1O,"enzyme activity, inhibitor",0.5 µM,remaining activity,95.9%
N#CC1(c2ccccn2)CCN(Cc2cc(C(=O)O)c(=O)n3ccccc23)CC1,"cell-free assay, competition with immobilised ligand",1 µM,remaining binding,85%
